How the values were obtained:
[1] = biological target: Cyclin-dependent kinase 2 (Homo sapiens) (UniProt P24941); experiment: Competitive binding affinity to CDK2 (unknown origin) at 10 uM in presence of ATP relative to control
Outline: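 In vitro ATP-site competition binding assay across a diverse panel of 128 kinases, with each compound tested at a single concentration. Kinase binding is expressed relative to control.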

[2] = biological target: Dual specificity tyrosine-phosphorylation-regulated kinase 1B (Homo sapiens) (UniProt Q9Y463); experiment: Competitive binding affinity to DYRK1B (unknown origin) at 10 uM in presence of ATP relative to control
Chain of Dual specificity tyrosine-phosphorylation-regulated kinase 1B (Homo sapiens) (Q9Y463 whole entry, looked up): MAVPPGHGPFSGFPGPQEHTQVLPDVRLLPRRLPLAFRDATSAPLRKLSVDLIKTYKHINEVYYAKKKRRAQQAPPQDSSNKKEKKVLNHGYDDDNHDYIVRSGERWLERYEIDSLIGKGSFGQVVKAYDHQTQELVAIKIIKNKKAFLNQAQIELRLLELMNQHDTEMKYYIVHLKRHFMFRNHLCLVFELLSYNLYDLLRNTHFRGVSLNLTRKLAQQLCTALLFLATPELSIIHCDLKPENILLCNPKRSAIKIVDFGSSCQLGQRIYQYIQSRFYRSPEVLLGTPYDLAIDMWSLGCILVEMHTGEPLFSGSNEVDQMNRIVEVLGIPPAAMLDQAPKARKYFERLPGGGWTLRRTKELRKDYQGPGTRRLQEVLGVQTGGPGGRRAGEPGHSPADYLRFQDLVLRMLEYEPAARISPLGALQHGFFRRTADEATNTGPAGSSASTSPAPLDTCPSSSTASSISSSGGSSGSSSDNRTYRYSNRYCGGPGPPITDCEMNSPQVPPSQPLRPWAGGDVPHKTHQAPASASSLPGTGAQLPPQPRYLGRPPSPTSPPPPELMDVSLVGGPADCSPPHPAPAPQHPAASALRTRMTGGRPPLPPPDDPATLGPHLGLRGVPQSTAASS

[3] = biological target: T1, NUAK family SNF1-like kinase 1 (Homo sapiens) (UniProt O60285); experiment: Competitive binding affinity to ARK5 (unknown origin) at 10 uM in presence of ATP relative to control
T1 sequence (whole entry): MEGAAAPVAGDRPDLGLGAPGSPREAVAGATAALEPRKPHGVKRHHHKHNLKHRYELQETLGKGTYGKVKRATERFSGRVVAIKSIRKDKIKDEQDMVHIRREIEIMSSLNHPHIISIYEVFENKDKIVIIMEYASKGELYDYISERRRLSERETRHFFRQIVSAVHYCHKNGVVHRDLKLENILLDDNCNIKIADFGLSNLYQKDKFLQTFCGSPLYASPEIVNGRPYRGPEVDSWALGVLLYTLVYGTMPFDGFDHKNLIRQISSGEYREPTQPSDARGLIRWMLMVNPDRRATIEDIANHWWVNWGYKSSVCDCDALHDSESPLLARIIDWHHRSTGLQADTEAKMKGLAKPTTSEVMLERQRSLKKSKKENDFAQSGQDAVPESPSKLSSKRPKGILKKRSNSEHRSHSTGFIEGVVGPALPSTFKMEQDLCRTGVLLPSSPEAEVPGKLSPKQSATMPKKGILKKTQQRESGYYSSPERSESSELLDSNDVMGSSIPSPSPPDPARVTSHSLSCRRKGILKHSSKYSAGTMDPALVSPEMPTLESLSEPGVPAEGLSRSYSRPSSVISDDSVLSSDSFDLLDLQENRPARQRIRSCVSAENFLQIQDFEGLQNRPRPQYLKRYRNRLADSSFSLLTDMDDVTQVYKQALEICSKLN

[4] = test system: Epidermal growth factor receptor (Homo sapiens), P00533 [G719S]; experiment: Competitive binding affinity to EGFR G719S mutant (unknown origin) at 10 uM in presence of ATP relative to control
Chain of Epidermal growth factor receptor (Homo sapiens), P00533 [G719S] (P00533 whole entry G719S): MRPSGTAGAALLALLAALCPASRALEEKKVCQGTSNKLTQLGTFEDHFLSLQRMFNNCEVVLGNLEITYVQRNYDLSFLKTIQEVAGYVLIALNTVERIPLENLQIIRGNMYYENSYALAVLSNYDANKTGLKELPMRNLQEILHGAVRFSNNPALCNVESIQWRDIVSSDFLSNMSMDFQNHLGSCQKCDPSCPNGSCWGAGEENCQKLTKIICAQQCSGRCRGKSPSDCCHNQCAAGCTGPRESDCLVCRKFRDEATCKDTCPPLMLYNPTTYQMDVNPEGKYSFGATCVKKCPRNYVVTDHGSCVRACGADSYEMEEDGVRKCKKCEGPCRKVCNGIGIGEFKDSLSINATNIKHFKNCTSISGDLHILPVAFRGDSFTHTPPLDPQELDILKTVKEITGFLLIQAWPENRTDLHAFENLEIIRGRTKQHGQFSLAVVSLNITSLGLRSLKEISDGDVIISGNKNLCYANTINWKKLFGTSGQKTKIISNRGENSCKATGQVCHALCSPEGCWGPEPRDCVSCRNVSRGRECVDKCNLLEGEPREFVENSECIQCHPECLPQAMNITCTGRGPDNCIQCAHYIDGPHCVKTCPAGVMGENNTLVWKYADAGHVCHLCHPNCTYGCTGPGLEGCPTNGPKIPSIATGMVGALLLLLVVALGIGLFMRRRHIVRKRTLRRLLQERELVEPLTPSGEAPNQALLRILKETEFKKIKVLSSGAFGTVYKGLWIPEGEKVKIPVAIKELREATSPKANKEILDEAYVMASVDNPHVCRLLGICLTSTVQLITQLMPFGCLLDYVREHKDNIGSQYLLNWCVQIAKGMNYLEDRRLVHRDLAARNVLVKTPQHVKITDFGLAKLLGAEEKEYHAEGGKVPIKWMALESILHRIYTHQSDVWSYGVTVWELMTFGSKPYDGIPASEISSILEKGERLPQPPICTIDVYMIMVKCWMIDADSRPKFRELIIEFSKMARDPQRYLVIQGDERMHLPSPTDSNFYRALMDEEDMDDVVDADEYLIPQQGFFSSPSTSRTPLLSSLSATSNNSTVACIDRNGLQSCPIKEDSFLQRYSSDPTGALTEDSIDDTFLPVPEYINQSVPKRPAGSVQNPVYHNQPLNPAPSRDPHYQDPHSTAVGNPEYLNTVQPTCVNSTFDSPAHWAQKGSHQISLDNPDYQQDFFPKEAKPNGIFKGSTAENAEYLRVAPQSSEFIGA
Outline: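 In vitro ATP-site competition binding assay, part of profiling against a diverse panel of 128 kinases. Each compound was tested at a single concentration of 10 µM. Kinome selectivity was summarized as S15 selectivity scores.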

[5] = biological target: T2, Activin receptor type-1 (Homo sapiens) (UniProt Q04771); experiment: Competitive binding affinity to ACVR1 (unknown origin) at 10 uM in presence of ATP relative to control
T2 sequence (whole entry): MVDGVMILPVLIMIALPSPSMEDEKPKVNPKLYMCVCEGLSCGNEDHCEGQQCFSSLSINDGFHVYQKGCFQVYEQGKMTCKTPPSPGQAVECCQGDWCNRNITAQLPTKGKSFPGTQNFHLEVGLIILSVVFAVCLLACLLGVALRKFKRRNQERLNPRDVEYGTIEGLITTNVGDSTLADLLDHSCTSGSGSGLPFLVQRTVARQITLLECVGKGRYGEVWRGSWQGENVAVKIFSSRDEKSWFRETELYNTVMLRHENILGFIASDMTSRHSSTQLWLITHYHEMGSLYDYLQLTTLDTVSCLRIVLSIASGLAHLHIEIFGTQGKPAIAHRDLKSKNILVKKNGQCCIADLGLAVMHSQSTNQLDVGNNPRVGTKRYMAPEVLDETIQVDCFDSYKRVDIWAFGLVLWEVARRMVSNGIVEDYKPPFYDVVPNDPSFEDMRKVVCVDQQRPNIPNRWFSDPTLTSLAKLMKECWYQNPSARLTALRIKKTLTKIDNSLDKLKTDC

[6] = biological target: Ribosomal protein S6 kinase alpha-5 (Homo sapiens) (UniProt O75582); experiment: Competitive binding affinity to RPS6KA5 kinase domain 2 (unknown origin) at 10 uM in presence of ATP relative to control
Chain of Ribosomal protein S6 kinase alpha-5 (Homo sapiens) (O75582 whole entry, looked up, the tested form may be a part): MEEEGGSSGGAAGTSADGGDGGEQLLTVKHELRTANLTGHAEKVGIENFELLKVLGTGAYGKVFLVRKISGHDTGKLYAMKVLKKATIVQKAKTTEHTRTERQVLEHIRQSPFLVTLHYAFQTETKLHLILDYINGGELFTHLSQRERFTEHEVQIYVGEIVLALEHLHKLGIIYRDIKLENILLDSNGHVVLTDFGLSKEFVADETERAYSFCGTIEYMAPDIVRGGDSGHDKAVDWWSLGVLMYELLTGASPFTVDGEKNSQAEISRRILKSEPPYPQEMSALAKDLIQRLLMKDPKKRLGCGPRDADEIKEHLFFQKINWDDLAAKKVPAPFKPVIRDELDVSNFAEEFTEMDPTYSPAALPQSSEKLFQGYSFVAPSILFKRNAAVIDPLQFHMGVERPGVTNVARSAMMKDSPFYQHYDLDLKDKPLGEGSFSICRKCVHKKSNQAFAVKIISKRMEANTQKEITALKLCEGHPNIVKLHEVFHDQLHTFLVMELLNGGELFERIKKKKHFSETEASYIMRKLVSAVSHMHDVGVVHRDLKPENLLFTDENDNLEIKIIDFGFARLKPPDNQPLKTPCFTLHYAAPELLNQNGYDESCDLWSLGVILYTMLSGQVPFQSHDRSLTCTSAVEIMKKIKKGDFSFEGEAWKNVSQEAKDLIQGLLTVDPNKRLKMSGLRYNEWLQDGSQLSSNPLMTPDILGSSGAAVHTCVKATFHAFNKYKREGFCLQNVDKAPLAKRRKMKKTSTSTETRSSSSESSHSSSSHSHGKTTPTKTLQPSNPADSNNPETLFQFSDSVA

[7] = biological target: Mitogen-activated protein kinase kinase kinase 11 (Homo sapiens) (UniProt Q16584); experiment: Competitive binding affinity to MLK3 (unknown origin) at 10 uM in presence of ATP relative to control
Chain of Mitogen-activated protein kinase kinase kinase 11 (Homo sapiens) (Q16584 whole entry, looked up): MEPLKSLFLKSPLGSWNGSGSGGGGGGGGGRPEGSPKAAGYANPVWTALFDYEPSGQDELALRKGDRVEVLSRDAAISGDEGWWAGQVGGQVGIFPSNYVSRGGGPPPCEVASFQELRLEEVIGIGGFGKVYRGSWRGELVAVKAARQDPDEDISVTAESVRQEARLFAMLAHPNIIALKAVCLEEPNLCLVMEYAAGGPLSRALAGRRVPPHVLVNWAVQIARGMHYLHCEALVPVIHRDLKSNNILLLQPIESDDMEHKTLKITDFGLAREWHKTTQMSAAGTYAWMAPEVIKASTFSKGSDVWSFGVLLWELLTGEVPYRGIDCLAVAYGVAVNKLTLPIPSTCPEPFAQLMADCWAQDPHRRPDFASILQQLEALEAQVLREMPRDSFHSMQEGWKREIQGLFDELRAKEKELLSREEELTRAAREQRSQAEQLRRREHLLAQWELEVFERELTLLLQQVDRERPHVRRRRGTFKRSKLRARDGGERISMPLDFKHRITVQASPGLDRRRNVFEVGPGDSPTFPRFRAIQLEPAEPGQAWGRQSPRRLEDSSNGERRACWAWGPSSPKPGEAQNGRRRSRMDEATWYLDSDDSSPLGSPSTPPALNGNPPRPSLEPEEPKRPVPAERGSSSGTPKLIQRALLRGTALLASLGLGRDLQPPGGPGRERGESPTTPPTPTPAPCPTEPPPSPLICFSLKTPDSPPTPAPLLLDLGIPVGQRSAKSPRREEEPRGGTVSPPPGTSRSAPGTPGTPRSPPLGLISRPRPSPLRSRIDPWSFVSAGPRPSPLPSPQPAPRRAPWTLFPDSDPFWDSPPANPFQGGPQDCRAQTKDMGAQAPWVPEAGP

[8] = biological target: ALK tyrosine kinase receptor (Homo sapiens) (UniProt Q9UM73); experiment: Competitive binding affinity to ALK (unknown origin) at 10 uM in presence of ATP relative to control
[9] = biological target: T3, Serine/threonine-protein kinase Nek5 (Homo sapiens) (UniProt Q6P3R8); experiment: Competitive binding affinity to NEK5 (unknown origin) at 10 uM in presence of ATP relative to control
T3 sequence (whole entry): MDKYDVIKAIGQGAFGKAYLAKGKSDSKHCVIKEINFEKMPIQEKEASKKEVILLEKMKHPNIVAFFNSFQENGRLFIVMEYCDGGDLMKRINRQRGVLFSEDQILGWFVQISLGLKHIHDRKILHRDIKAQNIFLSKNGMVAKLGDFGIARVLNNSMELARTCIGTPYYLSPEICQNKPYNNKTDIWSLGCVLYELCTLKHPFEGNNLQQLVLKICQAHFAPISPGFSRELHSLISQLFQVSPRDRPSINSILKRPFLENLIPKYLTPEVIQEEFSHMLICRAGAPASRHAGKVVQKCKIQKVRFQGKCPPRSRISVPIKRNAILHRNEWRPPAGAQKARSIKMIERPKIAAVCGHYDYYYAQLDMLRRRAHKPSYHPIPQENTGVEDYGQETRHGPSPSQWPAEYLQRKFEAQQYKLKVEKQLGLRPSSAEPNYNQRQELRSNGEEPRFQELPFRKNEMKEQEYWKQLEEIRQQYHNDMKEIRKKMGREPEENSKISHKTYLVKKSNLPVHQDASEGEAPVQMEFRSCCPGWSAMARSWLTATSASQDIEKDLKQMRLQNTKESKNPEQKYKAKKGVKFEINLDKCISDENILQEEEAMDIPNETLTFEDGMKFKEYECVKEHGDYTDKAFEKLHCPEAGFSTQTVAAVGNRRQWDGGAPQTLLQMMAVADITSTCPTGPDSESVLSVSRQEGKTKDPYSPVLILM

[10] = biological target: Serine/threonine-protein kinase 10 (Homo sapiens) (UniProt O94804); experiment: Competitive binding affinity to LOK (unknown origin) at 10 uM in presence of ATP relative to control
[11] = biological target: Mitogen-activated protein kinase kinase kinase 9 (Homo sapiens) (UniProt P80192); experiment: Competitive binding affinity to MLK1 (unknown origin) at 10 uM in presence of ATP relative to control
Chain of Mitogen-activated protein kinase kinase kinase 9 (Homo sapiens) (P80192 whole entry, looked up): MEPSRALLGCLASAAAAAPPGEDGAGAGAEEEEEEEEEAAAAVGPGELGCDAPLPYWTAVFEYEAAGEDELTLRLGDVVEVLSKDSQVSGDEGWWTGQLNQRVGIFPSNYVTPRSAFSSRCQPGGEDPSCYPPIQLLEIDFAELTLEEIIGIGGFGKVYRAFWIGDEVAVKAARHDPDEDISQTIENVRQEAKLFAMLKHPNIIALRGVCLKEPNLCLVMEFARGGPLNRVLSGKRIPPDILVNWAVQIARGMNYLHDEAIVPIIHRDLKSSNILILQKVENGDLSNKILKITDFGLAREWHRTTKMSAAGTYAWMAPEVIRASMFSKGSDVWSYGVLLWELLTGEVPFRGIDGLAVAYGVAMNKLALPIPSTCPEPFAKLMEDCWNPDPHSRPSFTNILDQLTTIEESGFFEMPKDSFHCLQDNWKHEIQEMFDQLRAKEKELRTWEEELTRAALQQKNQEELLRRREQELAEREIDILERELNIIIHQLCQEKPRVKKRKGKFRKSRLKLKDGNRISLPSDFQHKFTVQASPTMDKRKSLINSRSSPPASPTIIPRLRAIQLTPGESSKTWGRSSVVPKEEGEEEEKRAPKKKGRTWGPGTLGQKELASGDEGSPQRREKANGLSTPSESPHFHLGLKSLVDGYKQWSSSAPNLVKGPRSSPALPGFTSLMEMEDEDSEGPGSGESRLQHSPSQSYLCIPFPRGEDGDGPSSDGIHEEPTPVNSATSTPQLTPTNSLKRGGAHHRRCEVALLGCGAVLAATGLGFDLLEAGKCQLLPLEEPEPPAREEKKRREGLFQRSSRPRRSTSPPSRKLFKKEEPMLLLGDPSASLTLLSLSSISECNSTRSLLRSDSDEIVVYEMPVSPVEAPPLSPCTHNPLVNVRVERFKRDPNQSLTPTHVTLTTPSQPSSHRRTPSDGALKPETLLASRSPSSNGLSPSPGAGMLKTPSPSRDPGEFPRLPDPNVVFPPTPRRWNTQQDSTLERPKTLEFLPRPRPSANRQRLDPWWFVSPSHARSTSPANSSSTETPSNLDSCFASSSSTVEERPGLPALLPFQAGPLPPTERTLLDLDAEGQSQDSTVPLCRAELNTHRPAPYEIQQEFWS

| inhibition [1] [%] | inhibition [2] [%] | inhibition [3] [%] | inhibition [4] [%] | inhibition [5] [%] | inhibition [6] [%] | inhibition [7] [%] | inhibition [8] [%] | inhibition [9] [%] | inhibition [10] [%] | inhibition [11] [%] | Compound |
| --- | --- | --- | --- | --- | --- | --- | --- | --- | --- | --- | --- |
| 94 | 99 | 74 | < 50 | < 50 | 66 | < 50 | 78 | 71 | < 50 | < 50 | O[C@H]1CC[C@H](Nc2nccc(-n3ncc4ccccc43)n2)CC1 |
| 90 | 100 | < 50 | < 50 | < 50 | < 50 | < 50 | < 50 | < 50 | < 50 | < 50 | O[C@H]1CC[C@H](Nc2nccc(-n3ccc4ccccc43)n2)CC1 |
|  |  |  |  |  |  |  |  | > 85 |  |  | CS(=O)(=O)CCCOc1cccc2c1ccn2-c1ccnc(N[C@H]2CC[C@H](C(=O)N3CCC(O)CC3)CC2)n1 |
| 100 |  |  | < 50 | < 50 |  | 88 | 100 |  | 88 |  | O[C@H]1CC[C@H](Nc2nccc(-c3n[nH]c4ccccc34)n2)CC1 |
| 94 | 100 | 72 | < 50 | < 50 | 85 | < 50 | 66 | 95 | < 50 | < 50 | O[C@H]1CC[C@H](Nc2nccc(-n3nnc4ccccc43)n2)CC1 |

From ChEMBL document CHEMBL2424622, “Development of amino-pyrimidine inhibitors of c-Jun N-terminal kinase (JNK): kinase profiling guided optimization of a 1,2,3-benzotriazole lead” (Bioorg Med Chem Lett, 2013)
